# pIC50, pKi: −log10 of the molar value.
# Legend:
# [1] = Inhibition of IGFR
# [2] = molecular target: Vascular endothelial growth factor receptor 2 (Homo sapiens, UniProt P35968); assay: Inhibition of phosphorylated KDR by HTRF assay
# Outline: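 HTRF assay against KDR kinase with 10-point serial dilution. ATP at two-thirds of the experimentally determined Km (Eadie-Hofstee and Lineweaver-Burke). Ki derived from the IC50.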
# [3] = Clearance in iv dosed rat; format: ADME, organism-based; details: in vivo
# [4] = molecular target: Tyrosine-protein kinase ZAP-70 (Homo sapiens, UniProt P43403); assay: Inhibition of ZAP70
# Mus musculus = assay: Inhibition of human recombinant HGF-induced cMet phosphorylation in po or ip dosed BALB/c mouse liver after 2 hrs
# [5] = molecular target: Tyrosine-protein kinase JAK2 (Homo sapiens, UniProt O60674); assay: Inhibition of JAK2
# [6] = molecular target: Mitogen-activated protein kinase 9 (Homo sapiens, UniProt P45984); assay: Inhibition of JNK2
# [7] = Volume of distribution in iv dosed rat; format: ADME, organism-based; details: in vivo
# [8] = molecular target: T1, Tyrosine-protein kinase JAK3 (Homo sapiens, UniProt P52333); assay: Inhibition of JAK3
# T1 sequence (P52333 whole entry): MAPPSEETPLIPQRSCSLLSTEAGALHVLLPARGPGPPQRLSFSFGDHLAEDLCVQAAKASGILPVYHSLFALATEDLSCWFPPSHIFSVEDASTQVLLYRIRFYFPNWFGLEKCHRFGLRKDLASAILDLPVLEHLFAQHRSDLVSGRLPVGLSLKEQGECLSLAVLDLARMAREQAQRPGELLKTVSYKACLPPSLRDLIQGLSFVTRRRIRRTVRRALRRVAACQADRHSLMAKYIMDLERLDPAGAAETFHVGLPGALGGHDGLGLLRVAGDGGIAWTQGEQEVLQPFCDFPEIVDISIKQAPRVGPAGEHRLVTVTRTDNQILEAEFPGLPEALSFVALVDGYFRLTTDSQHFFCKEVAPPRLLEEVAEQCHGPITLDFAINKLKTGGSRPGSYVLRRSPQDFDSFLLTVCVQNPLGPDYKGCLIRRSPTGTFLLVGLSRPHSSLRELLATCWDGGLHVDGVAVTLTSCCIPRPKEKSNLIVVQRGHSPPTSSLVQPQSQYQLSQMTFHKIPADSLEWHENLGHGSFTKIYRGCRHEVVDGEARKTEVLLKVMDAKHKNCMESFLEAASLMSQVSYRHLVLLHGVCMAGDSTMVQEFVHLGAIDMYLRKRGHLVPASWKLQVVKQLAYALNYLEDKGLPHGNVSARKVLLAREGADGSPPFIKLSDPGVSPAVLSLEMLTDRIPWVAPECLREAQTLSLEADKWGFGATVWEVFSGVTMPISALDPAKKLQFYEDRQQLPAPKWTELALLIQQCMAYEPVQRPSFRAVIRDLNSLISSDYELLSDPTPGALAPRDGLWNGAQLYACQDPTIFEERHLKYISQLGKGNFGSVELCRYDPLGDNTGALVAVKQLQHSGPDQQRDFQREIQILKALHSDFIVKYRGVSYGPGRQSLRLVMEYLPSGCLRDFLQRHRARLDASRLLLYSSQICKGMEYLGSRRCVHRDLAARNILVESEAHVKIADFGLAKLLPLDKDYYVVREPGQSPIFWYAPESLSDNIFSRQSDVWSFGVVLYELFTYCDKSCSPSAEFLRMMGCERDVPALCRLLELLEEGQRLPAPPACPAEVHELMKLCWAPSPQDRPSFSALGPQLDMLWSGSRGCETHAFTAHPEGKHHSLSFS
# [9] = molecular target: RAC-alpha serine/threonine-protein kinase (Homo sapiens, UniProt P31749); assay: Inhibition of PKBalpha
# [10] = molecular target: Vascular endothelial growth factor receptor 3 (Homo sapiens, UniProt P35916); assay: Inhibition of Flt4 kinase
# [11] = molecular target: Tyrosine-protein kinase BTK (Homo sapiens, UniProt Q06187); assay: Inhibition of BTK
# [12] = molecular target: Vascular endothelial growth factor receptor 1 (Homo sapiens, UniProt P17948); assay: Inhibition of Flt1 kinase
# [13] = molecular target: Fibroblast growth factor receptor 2 (Homo sapiens, UniProt P21802); assay: Inhibition of FGFRK2
# [14] = molecular target: Macrophage-stimulating protein receptor (Homo sapiens, UniProt Q04912); assay: Inhibition of phosphorylated RON
# Aurora kinase A = molecular target: T2, Aurora kinase A (Homo sapiens, UniProt O14965); assay: Inhibition of Aurora2
# T2 sequence (O14965 whole entry): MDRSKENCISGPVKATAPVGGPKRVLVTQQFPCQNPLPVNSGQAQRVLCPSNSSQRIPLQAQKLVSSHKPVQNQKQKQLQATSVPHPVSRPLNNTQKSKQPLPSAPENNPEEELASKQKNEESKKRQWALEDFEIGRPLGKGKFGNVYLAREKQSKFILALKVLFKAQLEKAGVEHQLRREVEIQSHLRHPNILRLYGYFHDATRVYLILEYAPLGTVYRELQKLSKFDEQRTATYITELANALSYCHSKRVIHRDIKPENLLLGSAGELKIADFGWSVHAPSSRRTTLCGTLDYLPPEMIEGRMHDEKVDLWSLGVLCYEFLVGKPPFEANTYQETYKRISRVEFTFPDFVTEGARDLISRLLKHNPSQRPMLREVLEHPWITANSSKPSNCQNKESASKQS
# [15] = molecular target: Hepatocyte growth factor receptor c-Met (Mus musculus) (UniProt P16056); assay: Inhibition of human recombinant HGF-mediated cMet phosphorylation in mouse CT26 cells
# [16] = molecular target: Ribosomal protein S6 kinase beta-1 (Homo sapiens, UniProt P23443); assay: Inhibition of P70S6
# [17] = molecular target: cAMP-dependent protein kinase catalytic subunit alpha (Homo sapiens, UniProt P17612); assay: Inhibition of PKAalpha
# [18] = molecular target: Hepatocyte growth factor receptor (Homo sapiens, UniProt P08581); assay: Inhibition of cMet by HTRF assay
# [19] = Inhibition of P38 kinase
# [20] = molecular target: Mitogen-activated protein kinase 3 (Homo sapiens, UniProt P27361); assay: Inhibition of ERK1
# [21] = Half life in iv dosed rat; format: ADME, organism-based; details: in vivo
# [22] = molecular target: Tyrosine-protein kinase Lck (Homo sapiens, UniProt P06239); assay: Inhibition of LCK
# [23] = molecular target: Ribosomal protein S6 kinase alpha-5 (Homo sapiens, UniProt O75582); assay: Inhibition of MSK1
# Angiopoietin-1 receptor = Angiopoietin-1 receptor (Homo sapiens, UniProt Q02763); assay: Inhibition of Tie2 kinase
# [24] = Inhibition of FGFRK
# [25] = Bioavailability in iv dosed rat; format: ADME, organism-based; details: in vivo
# [26] = Selectivity of cMet over RON
# [27] = Selectivity of cMet over KDR
# A-431 = assay: Cytotoxicity against human A431 cells; format: functional, cell-based
# [28] = molecular target: Serine/threonine-protein kinase pim-2 (Homo sapiens, UniProt Q9P1W9); assay: Inhibition of PIM2 kinase
# [29] = Selectivity of cMet over cFMS kinase
# [30] = Selectivity of cMet over Tie2 kinase
# [31] = Selectivity of cMet over MSK1
# [32] = Selectivity of cMet over JNK2
# [33] = Selectivity of cMet over BTK
# [34] = Selectivity of cMet over Flt1
# [35] = Selectivity of cMet over ZAP70
# [36] = Selectivity of cMet over PKAalpha
# [37] = Selectivity of cMet over FGFRK2
# [38] = Selectivity of cMet over LCK
# [39] = Selectivity of cMet over ERK1
# [40] = Selectivity of cMet over EGFR
# [41] = Selectivity of cMet over PKBalpha
# [42] = Selectivity of cMet over P38
# [43] = molecular target: Cyclin-dependent kinase 5 (Homo sapiens, UniProt Q00535); assay: Inhibition of CDK5
# [44] = Selectivity of cMet over P70S6
# [45] = Selectivity of cMet over Flt2
# [46] = Selectivity of cMet over PIM1
# [47] = molecular target: Serine/threonine-protein kinase pim-1 (Homo sapiens, UniProt P11309); assay: Inhibition of PIM1 kinase
# [48] = Selectivity of cMet over JAK3
# [49] = Selectivity of cMet over FGFRK
# [50] = Selectivity of cMet over Aurora2
# [51] = Selectivity of cMet over JAK2
# [52] = Selectivity of cMet over PIM2
# [53] = Selectivity of cMet over CDK5
smiles,measurement,setting,value
COc1cc2nccc(Oc3ccc(-c4cnc(Cc5ccccc5)n(C)c4=O)cc3F)c2cc1OC,pKi,[1],5.99
same,pKi,[2],< 5.89
COc1cc2c(Oc3ccc(-c4cnc(Nc5ccc(F)cc5)n(C)c4=O)cc3F)ccnc2cc1OCCCN1CCOCC1,clearance,[3],9.33 mL/min/kg
same,pIC50,[4],< 5.08
same,pKi,[1],7.66
same,ED90,Mus musculus,30 mg/kg
same,pIC50,[5],5.47
same,pIC50,[6],< 4.00
same,pKi,[2],6.86
same,Vd,[7],3.4 L/kg
same,pIC50,[8],< 6.00
same,pIC50,[9],< 4.00
same,pIC50,[10],8.30
same,pIC50,[11],7.57
same,pIC50,[12],7.35
same,pIC50,[13],6.85
same,pKi,[14],7.55
same,pIC50,Aurora kinase A,< 6.70
same,pIC50,[15],7.09
same,pIC50,[16],5.24
same,pIC50,[17],< 4.00
same,pKi,[18],8.31
same,pIC50,[19],5.44
same,pIC50,[20],< 4.00
same,half-life,[21],2.4 h
same,pIC50,[22],> 8.40
same,pIC50,[23],< 4.00
same,pIC50,Angiopoietin-1 receptor,7.59
same,pIC50,[24],< 4.60
same,bioavailability,[25],34%
COc1cc2nccc(Oc3ccc4cc(NC(=O)Cc5ccccc5)ccc4c3)c2cc1OC,Selectivity ratio,[26],3
same,Selectivity ratio,[27],9
same,pKi,[18],7.05
COc1cc2c(Oc3ccc(-c4cnc(Cc5ccc(F)cc5)n(C)c4=O)cc3F)ccnc2cc1OCCCN1CCOCC1,pKi,[1],6.07
same,pKi,[2],< 5.52
same,pIC50,[15],6.71
same,pKi,[18],7.77
COc1cc2nccc(Oc3ccc(-c4cnc(C(N)c5ccccc5)n(C)c4=O)cc3F)c2cc1OC (stereo not given),pKi,[18],7.14
COc1cc2nccc(Oc3ccc(NC(=S)NC(=O)Cc4ccccc4)cc3F)c2cc1OC,pIC50,A-431,8.06
COc1cc2nccc(Oc3ccc(-c4cnc(Nc5cccc(F)c5)n(C)c4=O)cc3F)c2cc1OC,pKi,[18],7.42
COc1cc2nccc(Oc3ccc(-c4ccc(Cc5ccccc5)nn4)cc3F)c2cc1OC,pKi,[2],7.25
same,pKi,[18],6.70
COc1cc2c(Oc3ccc(-c4cnc(Cc5ccccc5)n(C)c4=O)cc3F)ccnc2cc1OCCCN1CCN(C)CC1,pKi,[18],8.04
COc1cc2c(Oc3ccc(-c4cnc(Nc5ccc(F)cc5)n(C)c4=O)nc3)ccnc2cc1OCCCN1CCOCC1,clearance,[3],9.33 mL/min/kg
same,pIC50,[28],< 4.60
same,Selectivity ratio,[29],< 10
same,Selectivity ratio,[30],> 100
same,Selectivity ratio,[31],> 100
same,Selectivity ratio,[32],> 100
same,Selectivity ratio,[33],< 10
same,pKi,[1],7.29
same,Selectivity ratio,[34],> 100
same,ED90,Mus musculus,30 mg/kg
same,pIC50,[6],5.33
same,pKi,[2],7.08
same,Selectivity ratio,[35],> 100
same,Vd,[7],3.4 L/kg
same,pIC50,[8],< 4.60
same,pIC50,[9],< 4.00
same,pIC50,[11],6.90
same,Selectivity ratio,[36],> 100
same,Selectivity ratio,[37],> 100
same,Selectivity ratio,[38],< 10
same,Selectivity ratio,[39],> 100
same,pKi,[14],8.89
same,pIC50,Aurora kinase A,6.37
same,Selectivity ratio,[40],> 100
same,Selectivity ratio,[41],> 100
same,Selectivity ratio,[42],> 100
same,pIC50,[43],< 4.00
same,pIC50,[15],7.23
same,Selectivity ratio,[44],> 100
same,pIC50,[16],4.19
same,Selectivity ratio,[45],> 100
same,Selectivity ratio,[46],> 100
same,pIC50,[47],5.11
same,pIC50,[17],< 4.60
same,Selectivity ratio,[48],> 100
same,Selectivity ratio,[49],> 100
same,pKi,[18],8.47
same,pIC50,[19],< 4.00
same,pIC50,[20],< 4.00
same,Selectivity ratio,[50],> 100
same,half-life,[21],2.4 h
same,Selectivity ratio,[51],> 100
same,pIC50,[22],7.48
same,pIC50,[23],4.28
same,Selectivity ratio,[52],> 100
same,pIC50,Angiopoietin-1 receptor,6.66
same,Selectivity ratio,[53],> 100
same,pIC50,[24],5.89
same,bioavailability,[25],48%
CCN1CCN(CCCOc2cc3nccc(Oc4ccc(-c5cnc(Cc6ccccc6)n(C)c5=O)cc4F)c3cc2OC)CC1,pKi,[18],7.68
COc1cc2nccc(Oc3ccc(-c4cnc(Nc5ccc(F)cc5)n(C)c4=O)cc3F)c2cc1OC,pKi,[1],7.15
same,pKi,[2],6.42

# — ChEMBL document CHEMBL1140082, “Design, synthesis, and biological evaluation of potent c-Met inhibitors” (J Med Chem, 2008)
